These results are taken from ChEMBL document CHEMBL1148336, “3-Aminopyrazole inhibitors of CDK2/cyclin A as antitumor agents. 1. Lead finding” (J Med Chem, 2004).

Molecules are shown by their SMILES.

For data set [1], the system named is Rattus norvegicus. Description: In vivo area under curve was determined for the compound after oral (po) administration at a dose of 10 mg/kg in rats. Further details: dose 10 mg/kg, route oral. Type of data set: ADME, organism-based. In a few lines: (§1)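 Male Sprague Dawley rats (~270), fasted overnight, received a single iv or oral dose in PEG400, 4% Tween 80/dextrose (60:40), three rats per route. Jugular/catheter blood was drawn predose and at 5, 15 and 30 min and 1, 2, 4, 6 and 24 h, and plasma was analysed by LC/MS/MS. Analysis was noncompartmental: Cmax/Tmax observed, AUC by linear trapezoidal rule, and F from dose-normalized oral/iv AUC.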

Data set [2] is described as follows: Total body clearance was evaluated for the compound after i.v. administration at a dose of 5 mg/kg was measured in rats. Type of data set: ADME, organism-based. Further details: dose 5 mg/kg, route intravenous. Conditions: rat, in vivo, iv. In a few lines:
as §1

The subject of data set [3] is Rattus norvegicus. Description: In vivo area under curve was determined for the compound after i.v. administration at a dose of 5 mg/kg in rats. Particulars: iv. On the set-up: dose 5 mg/kg, route intravenous. Type of data set: ADME, organism-based. In a few lines: as §1
Data set [4] can be described thus: Ability of compound to bind to plasma protein was evaluated in HSA cells. Particulars: mouse, HSA cells (so in the source), read-out: PPB. Type of data set: ADME, cell-based. In a few lines: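 HPLC retention time measured on a column coupled with human serum albumin. Percent bound is assigned by comparing the retention time with those of known standards.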
In a further data set the target is Casein kinase II (Homo sapiens, UniProt P19784+P67870+P68400). Nature of the data set: Inhibition of Casein kinase 2. It counts as protein-complex assay. In a few lines: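 33P-γ-ATP/ATP at 2Km, substrate 5Km, 1% DMSO, 3-fold dilutions from 10 μM, 30–90 min at room temperature. Phosphorylated substrate counted by SPA. Four-parameter logistic IC50, mean of at least two experiments.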

Data set [5] addresses Glycogen synthase kinase-3 beta (Homo sapiens, UniProt P49841). Nature of the data set: Inhibition of Glycogen synthase kinase-3 beta. Put shortly:
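GSK-3β at 20 nM (in-house, insect cells), MBP substrate, 50 mM Hepes pH 7.5, 3 mM MgCl2, 3 mM MnCl2, 1 mM DTT, 3 μM NaVO3. ATP/33P-γ-ATP 2Km, substrate 5Km, 1% DMSO. 3-fold dilutions from 10 μM, 30–90 min at room temperature. SPA.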

Data set [6] deals with Protein kinase C beta type (Homo sapiens, UniProt P05771). Description: Inhibition of Protein kinase C beta. Put shortly:
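PKCβ was commercially sourced. It was used at 0.7–100 nM enzyme with substrate at 5Km and ATP/33P-γ-ATP at 2Km, 1% DMSO, and compound in 3-fold steps from 10 to 0.0015 μM, for 30–90 min at room temperature. Phosphorylated product was separated and counted. Four-parameter logistic IC50, mean of at least two experiments.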

Data set [7] concerns the target Mitogen-activated protein kinase 1 (Homo sapiens, UniProt P28482). Description: Inhibition of Mitogen-activated protein kinase 1 activity. In a few lines:
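ERK-2 at 3 nM (insect-cell recombinant) with MBP in Tris-HCl pH 7.4 10 mM, MgCl2 10 mM, DTT 7.4 mM. ATP/33P-γ-ATP 2Km, substrate 5Km, 1% DMSO, 10 to 0.0015 μM compound, 30–90 min at room temperature. Dowex resin (formate, pH 3) removed free ATP; supernatant counted.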

In data set [8] the target is Cyclin-dependent kinase 5/CDK5 activator 1 (Homo sapiens, UniProt Q00535). Description: Inhibition of Cyclin-dependent kinase 5-p35nck5a. Type of data set: protein-complex assay. Put shortly: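 Recombinant CDK5/p25 expressed in insect cells, used at 4 nM with histone H1 substrate (5Km) and ATP/33P-γ-ATP (2Km). Run in Tris-HCl pH 7.4 buffer with MgCl2 and DTT, 1% DMSO, for 30–90 min at room temperature. 3-fold dilutions from 10 to 0.0015 μM. Product captured on streptavidin SPA beads and counted.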

For data set [9], the system named is Rattus norvegicus. Description: Maximal concentration in male Sprague-Dawley rats after 5 mg/kg intravenous dose. Type of data set: ADME, organism-based. On the set-up: dose 5 mg/kg, route intravenous. Conditions: in vivo. Put shortly: as §1
The test system of data set [10] is Rattus norvegicus. Nature of the data set: In vivo maximum time required for clearance of compound after oral (po) administration at a dose of 10 mg/kg was measured in rats. It counts as ADME, organism-based. Further details: dose 10 mg/kg, route oral. Put shortly:
as §1

The test system of data set [11] is Rattus norvegicus. Description: In vivo half-life period for compound after oral (po) administration at a dose of 10 mg/kg was measured in rats. On the set-up: dose 10 mg/kg, route oral. It counts as ADME, organism-based. Put shortly: as §1
The target in data set [12] is Mast/stem cell growth factor receptor Kit (Homo sapiens, UniProt P10721). Nature of the data set: Inhibition of KIT kinase activity. Put shortly:
(§2)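 Radiometric kinase assay. Enzyme (0.7–100 nM) and substrate (5Km) incubated with ATP/33P-γ-ATP (2Km) and compound serially diluted 3-fold from 10 to 0.0015 μM, 1% DMSO, 30–90 min at room temperature. Product separated by SPA, Dowex or phosphocellulose filter, then counted.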

The target of data set [13] is Tyrosine-protein kinase Lck (Homo sapiens, UniProt P06239). Description: Inhibition of p56 lck tyrosine kinase. In a few lines:
as §2

For data set [14], the system named is Rattus norvegicus. Description: Maximal concentration in male Sprague-Dawley rats after 10 mg/kg oral dose. Type of data set: ADME, organism-based. Particulars: in vivo. On the set-up: dose 10 mg/kg, route oral. In a few lines:
as §1

Protein kinase C beta type, sequence (P05771 whole entry): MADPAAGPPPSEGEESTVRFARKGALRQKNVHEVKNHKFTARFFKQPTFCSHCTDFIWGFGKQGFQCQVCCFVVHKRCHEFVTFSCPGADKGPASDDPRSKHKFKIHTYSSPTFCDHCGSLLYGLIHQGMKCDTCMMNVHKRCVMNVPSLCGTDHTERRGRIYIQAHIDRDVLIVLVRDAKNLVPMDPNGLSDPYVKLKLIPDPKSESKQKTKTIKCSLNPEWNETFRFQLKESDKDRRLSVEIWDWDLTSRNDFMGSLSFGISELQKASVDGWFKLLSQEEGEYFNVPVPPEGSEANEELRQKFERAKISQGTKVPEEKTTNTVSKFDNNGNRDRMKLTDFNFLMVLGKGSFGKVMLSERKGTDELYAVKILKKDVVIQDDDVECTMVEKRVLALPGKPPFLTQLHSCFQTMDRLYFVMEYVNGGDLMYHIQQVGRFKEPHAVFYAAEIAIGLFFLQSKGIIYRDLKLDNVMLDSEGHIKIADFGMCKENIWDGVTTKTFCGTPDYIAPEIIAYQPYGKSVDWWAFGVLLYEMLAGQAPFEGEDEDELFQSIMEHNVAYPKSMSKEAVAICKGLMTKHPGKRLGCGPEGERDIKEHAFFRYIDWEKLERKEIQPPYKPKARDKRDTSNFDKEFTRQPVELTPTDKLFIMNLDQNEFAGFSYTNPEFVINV
Casein kinase II, sequence (P67870 whole entry): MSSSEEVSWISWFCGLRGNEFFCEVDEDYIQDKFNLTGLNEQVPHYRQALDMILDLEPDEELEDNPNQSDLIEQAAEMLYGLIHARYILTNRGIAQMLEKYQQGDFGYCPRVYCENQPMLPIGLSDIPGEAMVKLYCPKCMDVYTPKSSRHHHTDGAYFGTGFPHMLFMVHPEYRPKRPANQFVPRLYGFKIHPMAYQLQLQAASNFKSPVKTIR
Casein kinase II, sequence (P68400 whole entry): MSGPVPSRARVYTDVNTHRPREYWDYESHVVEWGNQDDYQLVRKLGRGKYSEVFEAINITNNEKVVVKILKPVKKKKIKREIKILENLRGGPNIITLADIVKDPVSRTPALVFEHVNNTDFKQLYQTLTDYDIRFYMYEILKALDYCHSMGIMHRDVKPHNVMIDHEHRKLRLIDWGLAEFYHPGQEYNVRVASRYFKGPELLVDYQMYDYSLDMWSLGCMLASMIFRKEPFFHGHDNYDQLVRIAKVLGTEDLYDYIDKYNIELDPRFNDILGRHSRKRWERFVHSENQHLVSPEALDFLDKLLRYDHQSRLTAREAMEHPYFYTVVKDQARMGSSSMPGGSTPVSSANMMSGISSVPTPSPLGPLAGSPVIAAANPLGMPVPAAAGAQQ
Casein kinase II, sequence (P19784 whole entry): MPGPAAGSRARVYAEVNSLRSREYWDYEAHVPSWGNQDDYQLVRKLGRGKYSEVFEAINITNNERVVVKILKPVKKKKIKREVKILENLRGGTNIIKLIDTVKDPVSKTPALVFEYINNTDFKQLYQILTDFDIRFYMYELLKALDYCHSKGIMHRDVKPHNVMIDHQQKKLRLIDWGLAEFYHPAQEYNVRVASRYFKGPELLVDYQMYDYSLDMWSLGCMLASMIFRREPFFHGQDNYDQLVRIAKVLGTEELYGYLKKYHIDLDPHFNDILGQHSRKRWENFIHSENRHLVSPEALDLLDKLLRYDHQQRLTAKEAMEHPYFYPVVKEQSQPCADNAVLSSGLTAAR
Glycogen synthase kinase-3 beta, sequence (P49841 whole entry): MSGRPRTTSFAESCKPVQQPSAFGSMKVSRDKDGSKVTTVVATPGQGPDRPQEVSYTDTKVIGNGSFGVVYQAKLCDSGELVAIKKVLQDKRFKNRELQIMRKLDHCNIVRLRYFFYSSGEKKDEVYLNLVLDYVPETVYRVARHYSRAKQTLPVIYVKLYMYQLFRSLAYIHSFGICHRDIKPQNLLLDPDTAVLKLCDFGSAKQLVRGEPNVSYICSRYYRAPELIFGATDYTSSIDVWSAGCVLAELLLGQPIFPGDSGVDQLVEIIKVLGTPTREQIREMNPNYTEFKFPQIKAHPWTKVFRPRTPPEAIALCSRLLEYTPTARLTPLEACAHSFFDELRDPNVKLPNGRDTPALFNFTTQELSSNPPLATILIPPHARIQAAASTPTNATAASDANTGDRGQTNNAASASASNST
Cyclin-dependent kinase 5/CDK5 activator 1, sequence (Q00535 whole entry): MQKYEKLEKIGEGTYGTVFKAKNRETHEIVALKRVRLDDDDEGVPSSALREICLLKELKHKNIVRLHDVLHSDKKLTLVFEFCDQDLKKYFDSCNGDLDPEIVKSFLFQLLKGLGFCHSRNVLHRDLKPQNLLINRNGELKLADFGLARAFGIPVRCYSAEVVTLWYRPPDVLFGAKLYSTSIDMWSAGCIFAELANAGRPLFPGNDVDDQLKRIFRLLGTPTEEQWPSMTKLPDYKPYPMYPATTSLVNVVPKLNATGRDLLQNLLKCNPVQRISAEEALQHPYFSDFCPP
Cyclin-dependent kinase 5/CDK5 activator 1, sequence (Q15078 whole entry, further chain): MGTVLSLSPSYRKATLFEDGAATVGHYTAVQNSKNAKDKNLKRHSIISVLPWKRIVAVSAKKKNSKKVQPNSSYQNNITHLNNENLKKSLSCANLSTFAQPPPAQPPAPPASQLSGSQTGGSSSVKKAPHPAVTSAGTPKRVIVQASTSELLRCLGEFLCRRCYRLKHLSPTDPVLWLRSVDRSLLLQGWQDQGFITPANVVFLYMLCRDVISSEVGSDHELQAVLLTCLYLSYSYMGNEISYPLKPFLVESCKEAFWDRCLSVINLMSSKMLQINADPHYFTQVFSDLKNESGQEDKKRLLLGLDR
Mitogen-activated protein kinase 1, sequence (P28482 whole entry): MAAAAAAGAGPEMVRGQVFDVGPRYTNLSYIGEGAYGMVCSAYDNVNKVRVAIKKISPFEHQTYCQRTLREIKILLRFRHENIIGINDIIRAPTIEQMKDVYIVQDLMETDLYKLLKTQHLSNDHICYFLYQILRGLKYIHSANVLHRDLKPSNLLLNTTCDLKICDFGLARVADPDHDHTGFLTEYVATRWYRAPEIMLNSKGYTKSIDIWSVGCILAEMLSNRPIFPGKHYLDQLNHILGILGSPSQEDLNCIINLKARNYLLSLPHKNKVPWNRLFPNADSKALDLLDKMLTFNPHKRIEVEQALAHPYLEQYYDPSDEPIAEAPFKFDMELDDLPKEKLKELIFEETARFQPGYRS
Tyrosine-protein kinase Lck, sequence (P06239 whole entry): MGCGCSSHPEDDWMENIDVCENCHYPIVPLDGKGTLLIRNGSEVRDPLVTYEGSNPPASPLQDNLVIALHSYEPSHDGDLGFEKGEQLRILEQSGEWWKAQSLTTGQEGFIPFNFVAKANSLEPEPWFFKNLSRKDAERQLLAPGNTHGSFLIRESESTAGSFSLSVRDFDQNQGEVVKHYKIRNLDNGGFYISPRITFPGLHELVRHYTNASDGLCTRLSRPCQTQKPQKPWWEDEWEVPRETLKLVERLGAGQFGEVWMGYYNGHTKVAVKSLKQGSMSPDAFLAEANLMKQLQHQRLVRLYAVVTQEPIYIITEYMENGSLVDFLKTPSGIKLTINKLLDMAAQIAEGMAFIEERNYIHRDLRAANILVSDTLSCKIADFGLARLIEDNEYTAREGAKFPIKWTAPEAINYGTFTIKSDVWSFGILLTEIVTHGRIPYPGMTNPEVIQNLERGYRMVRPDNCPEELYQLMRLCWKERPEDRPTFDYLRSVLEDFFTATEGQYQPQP
Mast/stem cell growth factor receptor Kit, sequence (P10721 whole entry): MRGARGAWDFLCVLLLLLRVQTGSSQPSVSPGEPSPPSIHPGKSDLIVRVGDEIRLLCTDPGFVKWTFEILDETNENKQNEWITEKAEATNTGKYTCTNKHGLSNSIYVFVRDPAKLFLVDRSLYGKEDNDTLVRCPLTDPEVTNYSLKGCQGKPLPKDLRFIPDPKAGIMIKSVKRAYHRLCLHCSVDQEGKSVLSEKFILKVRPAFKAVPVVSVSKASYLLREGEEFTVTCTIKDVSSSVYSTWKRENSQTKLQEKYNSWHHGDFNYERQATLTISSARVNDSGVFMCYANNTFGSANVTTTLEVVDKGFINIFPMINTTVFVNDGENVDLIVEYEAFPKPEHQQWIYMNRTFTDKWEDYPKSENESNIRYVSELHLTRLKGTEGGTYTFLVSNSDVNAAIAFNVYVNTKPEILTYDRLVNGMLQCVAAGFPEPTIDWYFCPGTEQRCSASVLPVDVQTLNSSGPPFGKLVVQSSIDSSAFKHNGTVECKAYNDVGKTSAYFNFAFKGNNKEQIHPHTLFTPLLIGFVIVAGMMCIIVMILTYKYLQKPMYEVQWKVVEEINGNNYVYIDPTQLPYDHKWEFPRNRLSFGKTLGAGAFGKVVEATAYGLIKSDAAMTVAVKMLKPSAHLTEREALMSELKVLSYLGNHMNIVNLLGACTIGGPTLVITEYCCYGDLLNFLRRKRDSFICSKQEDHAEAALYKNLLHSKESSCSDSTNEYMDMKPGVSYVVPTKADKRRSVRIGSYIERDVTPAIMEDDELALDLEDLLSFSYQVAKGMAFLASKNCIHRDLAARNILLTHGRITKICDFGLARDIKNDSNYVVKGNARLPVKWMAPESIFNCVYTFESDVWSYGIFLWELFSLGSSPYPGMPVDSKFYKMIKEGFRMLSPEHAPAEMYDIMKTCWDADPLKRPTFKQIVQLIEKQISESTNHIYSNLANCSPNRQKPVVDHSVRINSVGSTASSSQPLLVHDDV

Take `O=C(Cc1ccc2ccccc2c1)Nc1cc(C2CC2)n[nH]1`: the AUC total in the data set with Rattus norvegicus [1] worked out at 38.18 µM·h; in the data set with Rattus norvegicus [3], 21.24 µM·h. The clearance in data set [2] was found to be 13.5 mL/min/kg. For the same compound, the fraction unbound in data set [4] came out at 0.01. For the same compound, the IC50 against Casein kinase II was over 10 µM; in [5], 1.91 µM; in data set [6] it was over 10 µM; in data set [7], 4.6 µM; in data set [8] it was 0.114 µM; in data set [12], over 10 µM. In [13], this compound showed an IC50 of over 10 µM. For the same compound, the Cmax in the data set with Rattus norvegicus [9] was 19.4 µM; with Rattus norvegicus [14], 9.63 µM. In addition, in the data set on Rattus norvegicus [10], the T max turned out to be 1.39 h. The T1/2 with Rattus norvegicus [11] turned out to be 2.38 h.

For orientation: clearance means the rate of elimination divided by the concentration. Low values mean inefficient removal, high ones efficient removal. For orientation: IC50 means the concentration needed to halve the response being measured. Higher therefore signals weaker potency. What is called Cmax is the maximum level reached in the sampled fluid or tissue.
